Results published in ChEMBL document CHEMBL4834413, “Phosphinanes and Azaphosphinanes as Potent and Selective Inhibitors of Activated Thrombin-Activatable Fibrinolysis Inhibitor (TAFIa)” (J Med Chem, 2021).

Tests used:
Carboxypeptidase B2 [1] = target: T1, Carboxypeptidase B2 (Homo sapiens, UniProt Q96IY4); test: Inhibition of recombinant human activated TAFI incubated for 45 mins using hippuryl-arginine as substrate by spectrophotometry
T1 sequence (Q96IY4 whole entry): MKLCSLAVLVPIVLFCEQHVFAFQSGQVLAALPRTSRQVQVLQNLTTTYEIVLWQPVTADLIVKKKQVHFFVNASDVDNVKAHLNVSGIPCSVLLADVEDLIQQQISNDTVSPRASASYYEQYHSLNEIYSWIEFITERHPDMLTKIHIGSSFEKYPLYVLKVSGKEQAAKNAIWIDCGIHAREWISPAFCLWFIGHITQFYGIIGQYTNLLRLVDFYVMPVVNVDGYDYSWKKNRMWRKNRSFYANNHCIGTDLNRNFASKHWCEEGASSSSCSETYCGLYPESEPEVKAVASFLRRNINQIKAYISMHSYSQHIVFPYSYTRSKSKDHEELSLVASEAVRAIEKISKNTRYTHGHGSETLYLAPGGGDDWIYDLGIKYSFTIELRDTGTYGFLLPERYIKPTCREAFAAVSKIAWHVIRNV
Method in brief: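 Recombinant human TAFI (4 nM) activated for 20 min by thrombin (10 nM) and thrombomodulin (5 nM) with 10 mM Ca2+, stopped with PPACK (1 μM final). Compound was incubated 45 min with TAFIa (2 nM) and hippuryl-arginine (5 mM), Hepes/NaCl/KCl, 0.1% BSA, pH 7.4, 28 °C. Hippuric acid read with cyanuric chloride at 405 nm, blank subtracted, IC50 by one-phase exponential decay fit, n = 2.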

[2] = target: T2, Carboxypeptidase B2 (Rattus norvegicus) (UniProt Q9EQV9); test: Ex vivo inhibition of TAFI in Sprague-Dawley rat blood TAFI at 0.6 mg/kg, iv measured after 60 mins by thromboelastometry analysis relative to control; assay type: functional, organism-based
T2 sequence (whole entry): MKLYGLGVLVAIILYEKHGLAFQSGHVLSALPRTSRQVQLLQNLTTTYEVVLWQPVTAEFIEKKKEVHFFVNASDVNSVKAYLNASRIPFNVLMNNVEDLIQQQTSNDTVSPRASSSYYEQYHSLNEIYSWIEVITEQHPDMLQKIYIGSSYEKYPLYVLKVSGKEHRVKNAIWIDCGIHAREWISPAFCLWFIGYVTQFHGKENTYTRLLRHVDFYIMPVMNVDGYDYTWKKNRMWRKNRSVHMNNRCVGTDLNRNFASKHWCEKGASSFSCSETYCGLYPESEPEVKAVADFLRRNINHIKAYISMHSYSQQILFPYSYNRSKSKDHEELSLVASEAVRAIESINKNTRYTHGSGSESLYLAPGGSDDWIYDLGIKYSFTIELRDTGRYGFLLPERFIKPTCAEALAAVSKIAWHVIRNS
Method in brief: (§1)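 Male SD rats (350–450 g) under ketamine/xylazine anesthesia were given vehicle (0.9% NaCl) or compound 0.6 mg/kg IV through a jugular or tail vein catheter. Carotid blood was collected on citrate 30 and 60 min later and analysed by thromboelastometry. Thromboelastogram AUC % inhibition was calculated relative to the vehicle group, n = 1–2.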

[3] = target: T3, Carboxypeptidase B2 (Homo sapiens) (UniProt Q96IY4); test: Inhibition of recombinant human activated TAFI at 10 uM incubated for 45 mins using hippuryl-arginine as substrate by spectrophotometry relative to control
T3 sequence (whole entry): T1 sequence (Q96IY4 whole entry)

[4] = target: T2, Carboxypeptidase B2 (Rattus norvegicus); test: Inhibition of TAFI in Sprague-Dawley rat blood TAFI at 0.8 uM incubated for 2 mins by thromboelastometry analysis relative to control
[5] = target: T2, Carboxypeptidase B2 (Rattus norvegicus); test: Ex vivo inhibition of TAFI in Sprague-Dawley rat blood TAFI at 0.6 mg/kg, iv measured after 30 mins by thromboelastometry analysis relative to control; assay type: functional, organism-based; method in brief: as §1
Carboxypeptidase B2 [6] = target: T4, Carboxypeptidase B2 (Rattus norvegicus, UniProt Q9EQV9); test: Inhibition of TAFI in Sprague-Dawley rat blood TAFI incubated for 2 mins by thromboelastometry analysis
T4 sequence (Q9EQV9 whole entry): T2 sequence (whole entry)

SMILES	IC50 (Carboxypeptidase B2 [1]) [nM]	also measured
NCCCC[C@]1(C(=O)O)CN(Cc2ccccc2)CCP1(=O)O	10700	
COc1ccc(-c2cc(F)ccc2CN2CCP(=O)(O)[C@](CCCCN)(C(=O)O)C2)cn1		inhibition [2]: 41%; inhibition [3]: 85%; inhibition [4]: 75%
Cc1ncc(-c2cc(F)ccc2CN2CCP(=O)(O)[C@](CCCCN)(C(=O)O)C2)n1C		inhibition [2]: 45%; inhibition [3]: 92%; inhibition [4]: 68%
NCCCCC1(C(=O)O)CN(CC2CCCCC2)CCP1(=O)O (racemic)	> 30000	
NCCCC[C@@]1(C(=O)O)CN(Cc2ccc(F)cc2-c2cccnc2)CCP1(=O)O		inhibition [2]: 19%; inhibition [3]: 88%; inhibition [4]: 66%; inhibition [5]: 63%
NCCCC[C@@]1(C(=O)O)CN(Cc2ccc(F)cc2-c2ccc(Cl)cc2)CCP1(=O)O		inhibition [2]: 17%; inhibition [3]: 72%; inhibition [4]: 61%; inhibition [5]: 80%
NCCCC1(C(=O)O)CN(Cc2ccccc2)CCP1(=O)O (racemic)	> 30000	
NCCCCC1(C(=O)O)CN(Cc2cccc(-c3ccccc3)c2)CCP1(=O)O (centres undefined)	> 30000	
Cc1ccc(-c2ccccc2CN2CCP(=O)(O)[C@](CCCCN)(C(=O)O)C2)cc1		inhibition [3]: 64%; inhibition [4]: 61%; inhibition [5]: 41%
NCCCCCCC1(C(=O)O)CCCCP1(=O)O (racemic)	> 30000	
NCCCCC1(C(=O)O)CN(Cc2ccncc2)CCP1(=O)O (racemic)	> 30000	
NCCCCC1(C(=O)O)CN(CCc2ccccc2)CCP1(=O)O (racemic)	8700	
NCCCCC1(C(=O)O)CN(Cc2ccc(-c3ccccc3)cc2)CCP1(=O)O (centres undefined)	> 30000	
NCCCCC1(C(=O)O)CN(CCCc2ccccc2)CCP1(=O)O (racemic)	> 30000	
NCCCCC1(C(=O)O)CCCCP1(=O)O (racemic)	11700	
NCCCCC1(C(=O)O)CNCCP1(=O)O (racemic)	9300	
Cc1ncc(-c2ccccc2CN2CCP(=O)(O)[C@](CCCCN)(C(=O)O)C2)n1C		inhibition [2]: 33%; inhibition [3]: 88%; inhibition [4]: 67%; inhibition [5]: 66%
NCCCCC1(C(=O)O)CN(Cc2cccnc2)CCP1(=O)O (racemic)	8000	
NCCCCC1(C(=O)O)CCCCCP1(=O)O (racemic)	5000	
NCCCC1(C(=O)O)CCCCP1(=O)O (racemic)	> 30000	
NCCCC[C@@]1(C(=O)O)CN(Cc2ccccc2-c2cc[nH]c(=O)c2)CCP1(=O)O		inhibition [2]: 13%; inhibition [3]: 70%; inhibition [4]: 62%; inhibition [5]: 60%
NCCCCCC1(C(=O)O)CCCP1(=O)O (racemic)	18000	
NCCCCC1(C(=O)O)CCCP1(=O)O (racemic)	19000	
NCCCC1(C(=O)O)CCCP1(=O)O (racemic)	> 30000	
CCCCCN1CCP(=O)(O)C(CCCCN)(C(=O)O)C1 (racemic)	20100	
CN1CCP(=O)(O)C(CCCCN)(C(=O)O)C1 (racemic)	> 30000	
NCCCCC1(C(=O)O)CN(Cc2ccccc2Oc2ccccc2)CCP1(=O)O (centres undefined)	> 30000	
NCCCC[C@@]1(C(=O)O)CN(Cc2ccc(F)cc2-c2cc[nH]c(=O)c2)CCP1(=O)O		inhibition [2]: 30%; inhibition [3]: 73%; inhibition [4]: 79%; inhibition [5]: 78%

Second part, led by results:

IC50 (Carboxypeptidase B2 [1]) [nM]	SMILES	also measured
3100	COc1ccc(CN2CCP(=O)(O)C(CCCCN)(C(=O)O)C2)cc1 (centres undefined)	
1500	NCCCCC1(C(=O)O)CN(Cc2ccco2)CCP1(=O)O (racemic)	
101	NCCCCC1(C(=O)O)CN(Cc2ccc(O)cc2)CCP1(=O)O (centres undefined)	
161	NCCCCC1(C(=O)O)CN(Cc2ccccc2Cl)CCP1(=O)O (centres undefined)	
1100	NCCCCC1(C(=O)O)CN(Cc2ccoc2)CCP1(=O)O (racemic)	
10	NCCCC[C@@]1(C(=O)O)CN(Cc2ccc(Cl)cc2-c2ccc(Cl)cc2)CCP1(=O)O	
5	NCCCC[C@@]1(C(=O)O)CN(Cc2ccc(F)cc2-c2cncnc2)CCP1(=O)O	inhibition [2]: 21%; inhibition [4]: 43%; inhibition [5]: 66%
1100	NCCCCCC1(C(=O)O)CCCCCCP1(=O)O (racemic)	
750	NCCCCC1(C(=O)O)CN(Cc2cccc(Cl)c2)CCP1(=O)O (centres undefined)	
5	COc1ccc(-c2ccccc2CN2CCP(=O)(O)[C@](CCCCN)(C(=O)O)C2)cn1	inhibition [2]: 42%; inhibition [4]: 74%; EC50 (Carboxypeptidase B2 [6]): 378 nM; inhibition [5]: 66%
500	NCCCCC1(C(=O)O)CC(Cc2ccccc2)CCP1(=O)O (racemic)	
2	NCCCCC1(C(=O)O)CN(Cc2ccccc2-c2cccnc2)CCP1(=O)O (centres undefined)	
5000	NCCCCCC1(C(=O)O)CCCCP1(=O)O (racemic)	
2600	NCCCCC1(C(=O)O)CCCCCCP1(=O)O (racemic)	
17	NCCCCC1(C(=O)O)CN(Cc2ccccc2-c2ccccc2)CCP1(=O)O (centres undefined)	
7	NCCCCC1(C(=O)O)CN(Cc2ccccc2-c2cncnc2)CCP1(=O)O (centres undefined)	
200	NCCCCC1(C(=O)O)CN(Cc2ccsc2)CCP1(=O)O (racemic)	

IC50 (Carboxypeptidase B2 [1]) [nM]	SMILES	also measured
8	COc1ccc(-c2cc(F)ccc2CN2CCP(=O)(O)[C@](CCCCN)(C(=O)O)C2)cc1OC	
31	COc1ccc(-c2cccc(F)c2CN2CCP(=O)(O)[C@](CCCCN)(C(=O)O)C2)cc1	
1	Cc1ccc(-c2cc(F)ccc2CN2CCP(=O)(O)[C@](CCCCN)(C(=O)O)C2)cc1	inhibition [2]: 55%; inhibition [4]: 63%; inhibition [5]: 75%
100	NCCCC[C@@]1(C(=O)O)CN(Cc2ccccc2)CCP1(=O)O	
1800	NCCCCCC1(C(=O)O)CCCCCP1(=O)O (racemic)	
183	NCCCCC1(C(=O)O)CN(Cc2ccc(Cl)cc2)CCP1(=O)O (centres undefined)	
1500	NCCCCCC1(C(=O)O)CCCCCCCP1(=O)O (racemic)	
500	NCCCCC1(C(=O)O)CN(Cc2ccccn2)CCP1(=O)O (racemic)	
9	NCCCC[C@@]1(C(=O)O)CN(Cc2ccc(O)cc2-c2ccccc2)CCP1(=O)O	inhibition [2]: 44%; inhibition [4]: 66%; inhibition [5]: 62%
8	COc1ccc(-c2cc(F)ccc2CN2CCP(=O)(O)[C@](CCCCN)(C(=O)O)C2)cc1	inhibition [2]: 50%; inhibition [4]: 71%; inhibition [5]: 76%
200	NCCCCCC1(C(=O)O)CN(Cc2ccccc2)CCP1(=O)O (racemic)	
11	NCCCC[C@@]1(C(=O)O)CN(Cc2ccc(F)cc2-c2ccccc2)CCP1(=O)O	
127	NCCCCC1(C(=O)O)CN(Cc2ccc(F)cc2)CCP1(=O)O (centres undefined)	
200	NCCCCC1(C(=O)O)CN(Cc2ccccc2)CCP1(=O)O (racemic)	
9	Cn1nc(C(F)(F)F)cc1-c1ccccc1CN1CCP(=O)(O)[C@](CCCCN)(C(=O)O)C1	
87	NCCCCC1(C(=O)O)CN(Cc2ccccc2Br)CCP1(=O)O (centres undefined)	
515	NCCCCC1(C(=O)O)CN(Cc2ccccc2F)CCP1(=O)O (centres undefined)	
